# Assay results collected from several papers.
# Each line is one published result; the experiments were not run side by side.
# Target: Serine/threonine-protein kinase N1 (PKN1, Homo sapiens, UniProt Q16512)
Compound,test,conditions,quantity,value
O=S(=O)(c1cccc2cnccc12)N1CCCNCC1,cell-free assay,0.5 µM,remaining signal,40.5%
Cn1c(=O)n(-c2ccc(C(C)(C)C#N)cc2)c2c3cc(-c4cnc5ccccc5c4)ccc3ncc21,"enzyme activity, inhibitor",1 µM,activity vs control,84%
CN1CCC2(CC1)NC(=O)c1c(c3ccc(Cl)c(Cl)c3n1C)C2C#N (racemic),"thermal stability, DSF",10 µM,ΔTm,1 °C
C[C@H](c1cccc(C#N)c1)n1cc(Cl)cc(C(N)=O)c1=N,"cell-free assay, competition with immobilised ligand",1 µM,remaining binding,65%
CC[C@@H]1C(=O)N(C)c2cnc(Nc3ccc(C(=O)NC4CCN(C)CC4)cc3OC)nc2N1C1CCCC1,"enzyme activity, inhibitor",1 µM,activity vs control,77%
Cc1ccc(C(=O)Nc2ccc(CN3CCN(C)CC3)c(C(F)(F)F)c2)cc1C#Cc1cnc2cccnn12,"enzyme activity, inhibitor",23.5 nM,remaining activity,100%
FC(F)(F)c1ccc2c(c1)nc(-c1cccnc1)n2C1CC1,"cell-free assay, competition with immobilised ligand",1 µM,remaining binding,100%
COc1cccc2c(NCc3ccccc3)nc(-n3c(N)nc4ccccc43)nc12,"target engagement in cells, inhibitor, chemoproteomics",20 mM,inhibition,0.9%
CO[C@@H](C)Cn1c(=O)n(C)c2cnc3ccc(-c4cncc(C(C)(C)O)c4)cc3c21,"enzyme activity, inhibitor",1 µM,activity vs control,94%
O=C(NCc1ncc(C(F)(F)F)cc1Cl)c1ccc2c(c1)C1(CCS(=O)(=O)CC1)[C@@H](C1CC1)N2S(=O)(=O)c1ccc(F)cc1,"cell-free assay, competition with immobilised ligand",1 µM,remaining binding,100%
COc1cc(-c2cc(-c3ccc(N4CCNCC4)cc3)cnc2C)cc(OC)c1OC,"enzyme activity, inhibitor",1 µM,inhibition,6%
CN(C)C1CCN(CC#Cc2nn(C3CCCC3)c3nc(NCc4ccccc4)ncc23)C1 (centres unmarked),"enzyme activity, inhibitor, FRET",1 µM,inhibition,1%
O=C1NC(=O)c2cc(Nc3ccc(F)cc3)c(Nc3ccc(F)cc3)cc21,cell-free assay,0.5 µM,remaining signal,97.7%
CC(=O)C1=C(C)N(c2cccc(C(F)(F)F)c2)C(=O)N[C@@H]1c1ccc(C#N)nc1,"cell-free assay, competition with immobilised ligand",1 µM,remaining binding,71.1%
COc1cc2ncnc(Nc3ccc(Oc4ccccc4)cc3C)c2cc1OC,"enzyme activity, inhibitor",1 µM,inhibition,4%
C=CC(=O)Nc1cc(N2CCN(CC)CC2)ccc1Nc1cc(N(C)C(=O)Nc2c(Cl)c(OC)cc(OC)c2Cl)ncn1,"enzyme activity, inhibitor",1 µM,activity vs control,103%
COc1cc(-c2cn(C3CCc4c(F)cccc4N(CC(F)(F)F)C3=O)nn2)ccc1-n1cnc(C)c1 (centres unmarked),"cell-free assay, competition with immobilised ligand",1 µM,remaining binding,96%
COc1ccc(-c2cc3nccn3c(Nc3ncccc3C(N)=O)n2)cc1OC.Cl,"enzyme activity, inhibitor",1 µM,activity vs control,50%
CN1CC(Oc2cnc(C#N)cc2-c2ccn3nc(NC(=O)C4CC4)cc3c2)C1,"enzyme activity, inhibitor",1 µM,inhibition,-9%
Nc1cc(N)c(N)cc1N,"enzyme activity, inhibitor",1 µM,activity vs control,72%
Cc1c(NC(=O)c2cc(C(N)=O)nc3cc(F)ccc23)c(C(F)(F)F)nn1Cc1ccc(C(C)(C)C)cc1,"cell-free assay, competition with immobilised ligand",1 µM,remaining binding,100%
Cl.Cl.O=C(NCCCNc1nc(Nc2cccc(CN3CCOCC3)c2)ncc1C1CC1)C1CCC1,"enzyme activity, inhibitor",1 µM,activity vs control,52%
CC(C)(C)c1nc2c(s1)c1nc(N)ncc1c1ccc(NS(=O)(=O)c3c(F)cccc3F)c(F)c12,"enzyme activity, inhibitor, radiometric",1 µM,remaining activity,102%
